Measured values from ChEMBL document CHEMBL1126765, “Analogues of capsaicin with agonist activity as novel analgesic agents; structure-activity studies. 1. The aromatic "A-region"” (J Med Chem, 1993).

How the values were obtained:
Rattus norvegicus = species on record: Rattus norvegicus; assay: In vitro effective concentration for [Ca2+] uptake and accumulation of [Ca2+] in neonatal rat cultured spinal sensory neurons; assay type: functional
Outline: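 Newborn rat DRG neurones dissociated with collagenase then 2.5 mg/mL trypsin at 37 °C, plated with 1 μg/mL NGF, 10^-4 M cytosine arabinoside for 48 h; used at 3-7 days. Cells washed in Ca-free HEPES BSS pH 7.4, then given compound plus 10 μCi/mL 45Ca2+ with 1% DMSO for 10 min at room temperature. SDS-extracted, scintillation counted. Sigmoidal fit; ≥6 replicates, ≥2 experiments; mean ± SEM.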

Cavia porcellus = species on record: Cavia porcellus; assay: In vitro contraction in guinea pig ileum equivalent to 50% capsaicin response; assay type: functional
Outline: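 Male Dunkin-Hartley guinea pig ileum segments in Tyrode's solution at 37 °C, gassed 95% O2/5% CO2, isometric recording, 1 h equilibration under 0.5 g tension. […] doses given at 1 h intervals with frequent washes. Contraction amplitude expressed as % of maximal capsaicin response; EC50 = concentration giving 50% of that response; mean ± SEM from at least four tissues.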

Mus musculus = assay: In vivo analgesic activity, mouse tail flick latency in antinociceptive assay; assay type: functional
Outline: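 Female CD-1 mice, about 20 g, fasted overnight. Drug or vehicle given s.c. into the back of the neck, 10 per group. Tail flick latency to a focused light beam measured 1 h later at 3.5 cm from the tip, 30 s cutoff. % analgesia = (drug − vehicle latency)/(30 s − vehicle latency); ED50 = dose giving 50% analgesia. Mann-Whitney U or Dunnett's test.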

[1] = Acid dissociation constant was determined; assay type: ADME

| Structure (SMILES) | EC50 (Rattus norvegicus) | EC50 (Cavia porcellus) | ED50 (Mus musculus) | pKa [1] |
| --- | --- | --- | --- | --- |
| CCCCCCCCC(=O)NCc1cc(=O)c(O)co1 | > 100 µM |  |  |  |
| CCCCCCCCC(=O)NCc1ccc2[nH]ccc2c1 | > 100 µM |  |  |  |
| CCCCCCCCNC(=O)Cc1ccc(OC)c(C)c1 | > 100 µM |  |  |  |
| CCCCCCCCC(=O)NCc1cc(OC)c(OC)c(OC)c1 | > 100 µM |  |  |  |
| CCCCCCCCNC(=O)Cc1cc(OC)c(O)c(OC)c1 | > 100 µM |  |  |  |
| CCCCCCCCC(=O)NCc1ccc(O)c(O)c1O | 7.64 µM |  |  |  |
| CCCCCCCCC(=O)NCc1ccnc(OC)c1 | 31.5 µM |  |  |  |
| CCCCCCCCNC(=O)Cc1ccc(OC)c(O)c1 | 1.82 µM |  |  |  |
| CCCCCCCCNC(=O)Cc1ccc2ncccc2c1 | > 100 µM |  |  |  |
| CCCCCCCCC(=O)NCc1ccc(N)c(OC)c1 | > 10 µM |  |  |  |
| CCCCCCCCNC(=O)Cc1ccc2c(c1)OCO2 | > 100 µM |  |  |  |
| CCCCCCCCNC(=O)Cc1ccc(O)c(Cl)c1 | 0.26 µM | 0.68 µM | > 50 µmol/kg | 9 |
| CCCCCCCCNC(=O)Cc1ccc(O)c([N+](=O)[O-])c1 | 1.04 µM | 2.78 µM | > 50 µmol/kg | 7.7 |
| CCCCCCCCC(=O)NCc1ccncc1 | 28 µM |  |  |  |
| CCCCCCCCC(=O)NCc1cc[n+]([O-])cc1 | > 100 µM |  |  |  |
| CCCCCCCCC(=O)NCc1ccc([N+](=O)[O-])c(OC)c1 | 7.91 µM |  |  |  |
| CCCCCCCCNC(=O)Cc1ccc(O)c(OCC)c1 | 4.34 µM | 4.96 µM | > 50 µmol/kg | 10.4 |
| CCCCCCCCC(=O)NCc1ccc(C(=O)O)cc1 | > 100 µM |  |  |  |
| CCCCCCCCNC(=O)Cc1ccc(O)c2c1OCCO2 | > 100 µM |  |  |  |
| CCCCCCCCC(=O)NCc1cc(O)cc(OC)c1 | > 100 µM |  |  |  |
| CCCCCCCCC(=O)NCc1cccc(OC)c1 | > 100 µM |  |  |  |

| Structure (SMILES) | EC50 (Rattus norvegicus) | EC50 (Cavia porcellus) | ED50 (Mus musculus) | pKa [1] |
| --- | --- | --- | --- | --- |
| CCCCCCCCC(=O)NCc1ccc(O)cc1OC | > 100 µM |  |  |  |
| CCCCCCCCNC(=O)Cc1ccc(O)c(OC)c1 | 0.3 µM | 0.33 µM | 9.2 µmol/kg | 9.9 |
| CCCCCCCCNC(=O)Cc1ccc(O)c(OC)c1OC | > 100 µM |  |  |  |
| CCCCCCCCC(=O)NCc1ccc(S)c(OC)c1 | > 100 µM |  |  |  |
| CCCCCCCCNC(=O)Cc1cccc(OC)c1 | > 100 µM |  |  |  |
| CCCCCCCCNC(=O)Cc1ccc(O)c(C)c1 | > 100 µM |  |  | 10.6 |
| CCCCCCCCC(=O)NCc1ccc(OC)cc1 | > 100 µM | 22.2 µM | > 50 µmol/kg |  |
| CCCCCCCCC(=O)NCc1ccccc1OC | > 100 µM |  |  |  |
| CCCCCCCCC(=O)NCc1cccnc1 | > 100 µM |  |  |  |
| CCCCCCCCC(=O)NCc1ccc(OC)c(OC)c1 | 6.41 µM | 1.15 µM | > 50 µmol/kg |  |
| CCCCCCCCC(=O)NCc1cc(OC)c(O)cc1OC | > 100 µM |  |  |  |
| CCCCCCCCNC(=O)Cc1ccc(O)c(O)c1 | 0.41 µM | 0.33 µM | 50 µmol/kg | 9.2 |
| CCCCCCCCNC(=O)Cc1ccc(O)c(NC(C)=O)c1 | > 100 µM |  |  | 9.7 |
| CCCCCCCCNC(=O)Cc1ccc(O)c(N)c1 | > 100 µM |  |  | 10 |
| CCCCCCCCNC(=O)Cc1ccc(O)cc1 | 6.5 µM | 2.75 µM | > 50 µmol/kg | 10.2 |
| CCCCCCCCC(=O)NCc1ccc(O)c(O)c1 | 0.63 µM | 0.22 µM | 20 µmol/kg |  |
| CCCCCCCCC(=O)NCc1cccc(O)c1 | > 100 µM |  |  |  |
| CCCCCCCCC(=O)NCc1ccc2c(c1)OCO2 | > 100 µM |  |  |  |
| COc1cc(CNC(=O)CCCC/C=C/C(C)C)ccc1O [CAPSAICIN] | 0.3 µM | 0.26 µM | 15 µmol/kg |  |
| CCCCCCCCC(=O)NCc1ccccc1 [NONANOIC ACID BENZYLAMIDE] | > 100 µM |  |  |  |
| CCCCCCCCC(=O)NCc1ccc(O)c(OC)c1 [NONIVAMIDE] | 0.55 µM | 0.4 µM | 5 µmol/kg |  |
